From PubChem BioAssay
INS promoter act – TRM-6 insulin promoter activation. activation, % at 2 µM. TRM-6 cells (human fetal islet line), insulin promoter eGFP reporter, imaging; plate-scaled: unstimulated 0, stimulated control 100. AID 1296. 0.81% of 130,000 active;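 active means activation at 2 µM above a set limit, confirmed on inspection of the cell images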;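 further: share of cells whose green reporter signal exceeds an intensity cutoff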
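Test system: TRM-6 insulin promoter–eGFP reporter cells / Quantity: 1,000 cells per well / Reagent: tamoxifen inducer, 0.75 µM, in seeding medium / Compound dosing: 2 µM final, single concentration / Schedule: overnight tamoxifen, then two-day compound incubation at 37 °C / Measured by: automated fluorescence imaging of paraformaldehyde-fixed, Hoechst-counterstained cells, green channel / Read-out: percent activation from GFP-positive cell fraction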
Large screens that a line does not name were inactive; [ ] = dose if it differs, or a comment. Shown is part of a subset that was picked to be rich in hits.

Cc1ccc(OC(=O)c2cccc(S(=O)(=O)N3CCCC3)c2)c(-n2nc3ccccc3n2)c1	none
Cc1ccccc1NC1(C#N)C(=O)Nc2ccccc21 (stereo unspecified)	none
Cc1ccc(/C=N/n2c(C)n[nH]c2=S)o1	none
COc1cccc2c1C(=O)c1c(O)c3c(c(O)c1C2=O)C[C@@](O)(C(C)=O)C[C@@H]3O[C@H]1C[C@H](N)[C@H](O)[C@H](C)O1	INS promoter act 354.5
O=C(Nc1cc(C(F)(F)F)ccc1N1CCOCC1)c1c(F)c(F)c(F)c(F)c1F	none
CCCNC(=O)NC(=O)COC(=O)CNS(=O)(=O)/C=C/c1ccccc1	none
CCN1CCCC1CNCc1cccc(OC)c1OCc1ccccc1F (stereo unspecified)	none
COc1cc2nc(-c3cccs3)oc(=O)c2cc1OC	none
Fc1ccc(-c2cc(C(F)(F)F)n3ncnc3n2)cc1	INS promoter act 235.3
COc1ccc(C=O)cc1COc1ccc(Cl)cc1[N+](=O)[O-]	none
CC(=O)Nc1ccccc1C(=O)N1CCN(Cc2ccccc2)CC1	none
CCOC(=O)N1CCN(Cc2c(F)cccc2F)CC1	none
CCC(=O)N1CCN=C1SCc1ccc(Cl)cc1	INS promoter act 493.1
CC(OC(=O)c1cc2sccc2n1C)C(=O)NCCc1ccccc1 (stereo unspecified)	none
Cc1ccc(N(C(=O)Cn2nnc3ccccc32)C(C(=O)NCc2ccco2)c2ccc(C)o2)cc1 (stereo unspecified)	none
COC(=O)C(Cc1cnc(Cl)s1)(C(=O)OC)c1ccc([N+](=O)[O-])cc1	INS promoter act 535.7
COc1ccc(S(=O)(=O)Nc2ccccc2OC)cc1NC(=O)CC1CC2CCC1C2 (stereo unspecified)	none
O=C(NCc1ccccn1)C1CCN(S(=O)(=O)c2ccccc2)CC1	none
N#Cc1c(C(F)(F)F)cc(-c2ccccc2)nc1SCc1nc(N)nc(N2CCOCC2)n1	INS promoter act 250.9
Cc1c(C)c2ccc(OS(C)(=O)=O)c(C)c2oc1=O	none
Fc1ccc(-c2csc(=S)[nH]2)cc1	INS promoter act 279
CCOC(=O)c1sc(NC(=O)c2ccccc2F)c(C(N)=O)c1C	none
C=C(C)C1CC=C(C)/C(=N\NC(=S)Nc2ccc(C)cc2)C1 (stereo unspecified)	none
COc1cc(CCC(=O)Nc2cc(Cl)ccc2N2CCN(C)CC2)cc(OC)c1OC	none
O=C1CCc2nc3sc4c(c3c(=O)n2N1)CCCC4	INS promoter act 412.5
O=C(c1cc2cc(Cl)ccc2oc1=O)N1CCCC1	none
Cn1nnnc1SCSc1nnnn1C	INS promoter act 625
COc1ccc(Cc2n[nH]c(=S)o2)cc1	INS promoter act 479
COc1ccc(C(OCC2CO2)c2ccc(OC)cc2)cc1 (stereo unspecified)	none
CCn1c(SCc2nc3ccccc3[nH]2)nnc1-c1cccs1	none
CC1=NN(C(=O)COc2ccccc2)C(O)(c2cccnc2)C1 (stereo unspecified)	none
N#CC1=C(N)C(C#N)(C#N)C(c2cccnc2)C2COCC=C12 (stereo unspecified)	none
Cc1csc(=N)n1-c1ccc(Cl)cc1	none
O=C(NCCc1ccccn1)C1CCN(S(=O)(=O)c2ccc3ccccc3c2)CC1	none
COc1ccc(C(=O)NC(=S)Nc2ccc(Cc3ccncc3)cc2)cc1	none
Cc1ccc(C)c(-c2csc(N/N=C/c3ccco3)n2)c1	none
CC(NC(=O)Cc1c(F)cccc1Cl)C1CCCO1 (stereo unspecified)	none
CCOC(=O)c1ccc(CNCc2ccc(Br)cc2)cc1	none
COc1ccc(N/C=C\C(=O)c2ccc3c(c2)OCO3)cc1	none
O=c1ccc(-c2ccc([N+](=O)[O-])cc2)nn1-c1ccccc1	none
COc1ccc(-c2c(C#N)c(N)nc3c2CCCC3)cc1OC	none
CCc1ccc(NS(=O)(=O)c2cccc3nonc23)cc1	none
COC(=O)COn1c(SC(C)C)nc2ccccc2c1=O	none
O=C(O)CCCC(=O)Nc1c(F)c(F)c(F)c(F)c1F	none
O=C(CNC1CCCCC1)NN=C(c1ccccc1)c1ccccc1	none
CCCCN(CCCC)NC(=O)c1ccccc1	none
Cc1ccc2c(c1C)NC(C)CC2C (stereo unspecified)	none
O=C(Nc1ccccc1Oc1ccccc1)C1CC1	none
O=C(O)CN1CCCCCC1=O	none
CCOC(=O)Cc1nnc(Nc2cccc(O)c2)c2ccccc12	none
Cc1ccc(-n2c(SCC3CCCCO3)nnc2-c2ccco2)cc1 (stereo unspecified)	none
Cn1nnnc1SCC(=O)NCc1ccccc1	none
COc1cc(C(=O)c2ccccc2)c(OC)cc1C(=O)Nc1ccc(O)cc1	none
CCC(=O)N1CCN(c2nc(-c3ccc(Cl)cc3)cs2)CC1	INS promoter act 464
N/C(=N\OC(=O)CCC1CCCC1)c1ccccn1	none
CC(C)CCNC(=O)CN(Cc1ccc2c(c1)OCO2)C(=O)Cn1nnc(-c2cccs2)n1	none
COc1ccc(Cl)cc1C(=O)NC(=S)Nc1cc(-c2nc3ccccc3[nH]2)ccc1C	none
COc1ccc(C)cc1NC(=O)CSc1nnc(COc2ccc(Cl)cc2)n1Cc1ccco1	INS promoter act 142
CC(C)CC1(C(=O)NCCN2CCOCC2)C=CCN1C(=O)c1ccccc1 (stereo unspecified)	none
O=C(NCCCn1ccnc1)C(=O)Nc1ccccc1	none
Cc1ccc(N2CC(C(N)=O)CC2=O)cc1C (stereo unspecified)	INS promoter act 543
CC(C)(CCl)C(=O)Nc1ccc(C(F)(F)F)cc1	none
CN1C(=O)/C(=C/c2ccccc2OCc2cccc(F)c2)N(C)C1=S	none
O=C(c1ccccc1)c1c2c(cc3sc4ccccc4[n+]13)-c1cccc3cccc-2c13	INS promoter act 233.3
O=C(CCCCCN1C(=O)CCC1=O)Nc1ccc2c(c1)OCO2	INS promoter act 475.0
CN(C)S(=O)(=O)c1cc(NC(=O)COC(=O)CCSc2ccc(Cl)cc2)ccc1Cl	none
CCCCC(=O)Nc1ccc(NC(=O)c2ccc([N+](=O)[O-])cc2Cl)cc1OC	none
Cc1ccc(-c2n[nH]c(=S)n2/N=C/c2c(C)nn(-c3ccccc3)c2C)cc1	none
Cc1ccccc1N1CC(C(=O)O)CC1=O (stereo unspecified)	none
CN=C1CC(C)(C)CC(=O)/C1=C(/O)CCC(=O)NC	none
COc1cc(C(=O)N[C@H](C(=O)NC(C)C23CC4CC(CC(C4)C2)C3)C(C)C)cc(OC)c1OC (stereo partly specified)	none
Cc1ccc(/C=N/n2c(COc3ccccc3)n[nH]c2=S)s1	none
CCOC(=O)C1=C(N)OC(CCl)=C(C#N)C1c1ccsc1 (stereo unspecified)	none
Cc1cccc(Nc2nnc(-c3ccc(N4CCOCC4)c([N+](=O)[O-])c3)c3ccccc23)c1	none
CC(=O)c1cnc2c(-c3ccc(Cl)cc3)cnn2c1C	INS promoter act 585
CC(C)c1ccc(NC2(C#N)C(=O)Nc3ccccc32)cc1 (stereo unspecified)	INS promoter act 80.6
Cc1cccc(-c2nsc(SCC(=O)Nc3nccs3)n2)c1	INS promoter act 121.4
COc1ccc2nc(SCC(=O)Nc3cc(C)on3)[nH]c2c1	none
FC(F)(F)c1cc(-c2ccccc2)nc(N2CCOCC2)n1	none
COCC(C)NC(=O)C1CC(c2cccc(Br)c2)=NO1 (stereo unspecified)	none
OC(COCc1ccco1)CN1CCN(C(c2ccccc2)c2ccccc2)CC1 (stereo unspecified)	INS promoter act 129
CCOc1ccc(C(C)NC(=O)CCC(=O)O)cc1 (stereo unspecified)	none
COc1cc(NC(=S)NC(=O)CC(C)C)ccc1NC(=O)c1cc2ccccc2o1	none
C=CCOC(=O)C1=C(C)NC(C)=C(C(=O)OCC=C)C1c1cn(-c2ccccc2)nc1-c1ccco1	none
Fc1ccc(-c2csc(N3CCSCC3)n2)cc1	none
C=C(C)CC1(NC(C)c2ccccc2)CCCCC1 (stereo unspecified)	none
